Assay [1] in a line: Ratio of antifungal activity against Candida albicans ATCC 10231 to antifungal activity against Cryptococcus neoformans ATCC 32264. It counts as functional.
Assay [2] deals with Candida albicans. The experiment in a line: Growth inhibition of Candida albicans ATCC 10231 at 3.9 ug/ml incubated for 48 hrs under dark condition by broth microdilution assay relative to amphotericin B. The class given is functional. As to conditions: ATCC 10231, 48 h, read-out: GI. The gist of the method:
(§1)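 Yeast broth microdilution (CLSI M27-A3), RPMI-1640, inoculum 1-5 x 10^3 CFU/mL, DMSO ≤1%, 48 h at 30 °C in a moist, dark chamber. […]. Triplicate; amphotericin B as positive control.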
(In general: Dilution methods test growth across graded concentrations, often in twofold steps.)

The test system of assay [3] is Candida albicans. The experiment in a line: Growth inhibition of Candida albicans ATCC 10231 at 7.81 ug/ml incubated for 48 hrs under dark condition by broth microdilution assay relative to amphotericin B. The class given is functional. As to conditions: ATCC 10231, 48 h, read-out: GI. The procedure, abridged: as §1
In assay [4] the test system is Candida albicans. The experiment in a line: Growth inhibition of Candida albicans ATCC 10231 at 15.62 ug/ml incubated for 48 hrs under dark condition by broth microdilution assay relative to amphotericin B. The class given is functional. The note with it: ATCC 10231, 48 h, read-out: GI. The procedure, abridged:
as §1

Assay [5] has as its system Candida albicans. The experiment in a line: Growth inhibition of Candida albicans ATCC 10231 at 31.25 ug/ml incubated for 48 hrs under dark condition by broth microdilution assay relative to amphotericin B. It counts as functional. As to conditions: ATCC 10231, 48 h, read-out: GI. The procedure, abridged:
as §1

Assay [6] has as its system Candida albicans. The experiment in a line: Growth inhibition of Candida albicans ATCC 10231 at 62.5 ug/ml incubated for 48 hrs under dark condition by broth microdilution assay relative to amphotericin B. It counts as functional. The note with it: ATCC 10231, 48 h, read-out: GI. The procedure, abridged: as §1
Assay [7] concerns Candida albicans. The experiment in a line: Growth inhibition of Candida albicans ATCC 10231 at 125 ug/ml incubated for 48 hrs under dark condition by broth microdilution assay relative to amphotericin B. The class given is functional. The note with it: ATCC 10231, 48 h, read-out: GI. The procedure, abridged: as §1
Assay [8] concerns Candida albicans. Briefly: Growth inhibition of Candida albicans ATCC 10231 at 250 ug/ml incubated for 48 hrs under dark condition by broth microdilution assay relative to amphotericin B. The class given is functional. As to conditions: ATCC 10231, 48 h, read-out: GI. The procedure, abridged:
as §1

For assay [9], the system named is Candida albicans. Briefly: Antifungal activity against Candida albicans ATCC 10231 incubated for 48 hrs under dark condition by broth microdilution assay. It counts as functional. As to conditions: ATCC 10231, 48 h. The procedure, abridged:
(§2)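 Broth microdilution per CLSI M27-A3 in RPMI-1640. Inocula adjusted to 1-5 x 10^3 CFU/mL. Stocks in DMSO (≤1%), final 3.9-250.0 µg/mL. Incubated 48 h at 30 °C in a moist, dark chamber, read at OD 405. % inhibition computed from growth and sterility control wells, run in triplicate. MIC80/MIC50 taken from four-parameter logistic concentration-response curves; amphotericin B as positive control.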

A short description of assay [10]: Antifungal activity against Cryptococcus neoformans ATCC 32264 incubated for 48 hrs under dark condition by broth microdilution assay. The class given is functional. The procedure, abridged: as §2
A short description of assay [11]: Antiproliferative activity against human TOV21G harboring wild type TP53 cells after 24 hrs by MTT assay. The class given is functional, cell-based. The gist of the method: (§3)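 Cells grown in medium with 10% foetal bovine serum and 1% L-glutamine at 37 °C, 5% CO2, seeded at 1 x 10^5 cells/well. Exposed to compound at 1.0-1,000 µg/mL for 24 h. MTT added, absorbance read at 540 nm 3 h later. IC50 obtained by non-linear regression of viability data.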

Assay [12] is described as follows: Antiproliferative activity against human CCD-19Lu cells after 24 hrs by MTT assay. It counts as cell-based. The gist of the method:
as §3
A general note: Tetrazolium assays rely on reduction of a dye to a coloured formazan, in cell work by metabolically active cells.

A short description of assay [13]: Antiproliferative activity against human NCI-H226 cells harboring TP53 mutant after 24 hrs by MTT assay. The class given is functional, cell-based. As to conditions: NCI-H226, 24 h. The procedure, abridged: as §3
A short description of assay [14]: Antiproliferative activity against human Hep2C cells after 24 hrs by MTT assay. It counts as functional, cell-based. The procedure, abridged: as §3
A short description of assay [15]: Selectivity index, ratio of IC50 for human CCD-19Lu cells to IC50 for human TOV21G cells. It counts as functional. The procedure, abridged: (§4)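 Selectivity index equals IC50 in non-tumour CCD 19-Lu lung fibroblasts divided by IC50 in the tumour line. Both IC50s come from the 24 h MTT assay (read at 540 nm) over 1.0-1,000 µg/mL.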
In assay [16] the test system is NCI-H226. Briefly: Selectivity index, ratio of IC50 for human CCD-19Lu cells to IC50 for human NCI-H226 cells. The class given is functional. The gist of the method:
as §4

A short description of assay [17]: Selectivity index, ratio of IC50 for human CCD-19Lu cells to IC50 for human Hep2C cells. It counts as functional. The gist of the method:
as §4

Assay [18] in a line: Antioxidant activity assessed as DPPH radical scavenging activity at 160 uM incubated for 30 mins under dark condition. It counts as functional. The procedure, abridged: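 Compound at 160 µM incubated with 100 µM DPPH in ethanolic medium, stirred in the dark for 30 min, read at 517 nm. Resveratrol as positive control. Three independent experiments, each in triplicate.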
In general terms: The DPPH test is a chemical assay of radical scavenging.

The nature of assay [19]: Antioxidant activity assessed as DPPH radical scavenging activity incubated for 30 mins under dark condition. It counts as functional. The gist of the method: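 DPPH (100 µM) in ethanolic medium, stirred 30 min in the dark, absorbance at 517 nm. Compound varied from 0 to 160 µg/mL to find the concentration scavenging 50% of radicals. Three independent experiments, each in triplicate.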

Assay [20] in a line: Antioxidant activity assessed as fluorescent light-induced superoxide anion scavenging activity at 160 uM incubated for 10 mins by nitroblue tetrazolium dye based assay. The class given is functional. The gist of the method: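 Superoxide generated photochemically in 50 mM phosphate buffer pH 7.8 with 13 mM L-methionine, 75 µM nitroblue tetrazolium, 100 µM EDTA and 2 µM riboflavin. Compound at 160 µM. 10 min at 25 °C under fluorescent light; dark controls. Read at 575 nm. Resveratrol as positive control; three independent experiments in triplicate.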

Assay [21] is described as follows: Antioxidant activity assessed as fluorescent light-induced superoxide anion scavenging activity incubated for 10 mins by nitroblue tetrazolium dye based assay. It counts as functional. The gist of the method: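 Riboflavin/light superoxide system: 50 mM phosphate pH 7.8, 13 mM L-methionine, 75 µM NBT, 100 µM EDTA, 2 µM riboflavin, compound 0-200 µg/mL. Fluorescent light for 10 min at 25 °C, dark controls, scavenging measured at 575 nm. Resveratrol as reference.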

In brackets after ≈: the same amount, converted by molar mass.

In general, MIC50 refers to the lowest concentration that inhibits either 50% of growth or 50% of the strains tested, depending on the study. A high value points to lower susceptibility. The term MIC80 denotes an inhibitory concentration at the 80% level, which refers to growth in some studies and to a panel of isolates in others. Low values mean greater potency, high ones weaker potency. In general, IC50 refers to the concentration needed to halve the response being measured.

`Brc1ccc2nc(-c3ccccc3)cc(-c3ccccc3)c2c1`: the Ratio in assay [1] is on record as 4. Further, the inhibition of growth at 3.9 µg/mL in [2] came to 1.16%. Moreover, in assay [3], the inhibition of growth at 7.81 µg/mL is 2.57%. Besides, the inhibition of growth at 15.62 µg/mL in assay [4] worked out at 7.33%. Moreover, in assay [5], the inhibition of growth at 31.25 µg/mL is 10.1%. The inhibition of growth at 62.5 µg/mL in assay [6] was found to be 17.2%. For the same compound, the inhibition of growth at 125 µg/mL in assay [7] turned out to be 30.7%. Besides, the inhibition of growth at 250 µg/mL in assay [8] amounted to 55.9%. The MIC50 is 125 µg/mL (≈ 347 µM) in assay [9] and 31.2 µg/mL (≈ 86.6 µM) in [10]. The MIC80 in [9] and in [10] was over 250 µg/mL in each case. Also, the half-maximal inhibitory concentration (IC50) in assay [11] stood at 531 µM; in assay [12] it was 669 µM; in assay [13], 43.4 µM; in assay [14], 128 µM. For the same compound, the entries for the “Ratio IC50” value in assay [15], in [16] and in [17] were 1, 15 and 5, respectively. The results for the Activity in [18] and in assay [20] were 45 to 55% and under 10%, respectively. The SC50 in assay [19] and in assay [21] was over 250 µM throughout.

The values are drawn from ChEMBL document CHEMBL3875213, “Quinolines: Microwave-assisted synthesis and their antifungal, anticancer and radical scavenger properties” (Bioorg Med Chem, 2017).
